Source: PubChem BioAssay (several laboratories)
NadD inh: inhibitors of Staphylococcus aureus NadD; hit rate 0.78% among 360,000; inhibition, % at 20 µM; AID 602399; purified NadD enzyme, colorimetric absorbance read-out; in the data active = inhibition above about 26%
Myeloid diff 2: compounds promoting myeloid differentiation. ER-HoxA9 myeloid progenitors, lysozyme-GFP differentiation, flow cytometry. calls only at 10 µM. hit rate 1% among 360,000. AID 624256;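 active = normalized GFP-positive differentiation at or above the plate's own cutoff, the solvent-only control mean plus 3 SD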;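 note: cells exposed to compound for four days before flow analysis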
PP5 inh: inhibitors of human protein phosphatase 5 (PP5); AID 1987; hit rate 0.18% among 320,000; P53041; inhibition, % at 6.7 µM; purified PP5c, OMFP substrate fluorescence;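 active = inhibition above the campaign's mean inhibition across all tested compounds plus 3 SD, cut at about 9.5% in these data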;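 note: 0% = DMSO only and 100% = 100 µM cantharidin control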
HCV core dimer: HCV core protein dimerization inhibition | hit rate 0.33% among 300,000 | inhibition, % at 5 µM | TR-FRET GST/Flag-core106 dimerization, 1536-well;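 active = inhibition above the mean of all tested compounds plus 3 SD, set per screening campaign, cut at about 45% in these data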
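System: GST/Flag-tagged HCV core106 proteins. Incubation: compound-protein-antibody incubation 4 h at 22.5 °C. Technique: HTRF with 340 nm excitation, 617/671 nm emission. Medium: KF-containing HEPES buffer, pH 7.45, DTT, CHAPS, BSA. Read-out: inhibition (%) from 671 over 617 nm ratio. Also added: Eu(K)-anti-GST 90 ng/mL plus XL665-anti-Flag 1 µg/mL.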
CTSL1 counter: cathepsin L1 inhibition, PFM18AAP counter-screen | recombinant F. hepatica cathepsin L1, Z-Leu-Arg-MCA fluorescence | inhibition, % at 5.96 µM | hit rate 0.49% among 300,000;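 active = inhibition above the mean of all tested compounds plus 3 SD, set per screening campaign, cut at about 17% in these data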;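 note: 0% = plate median of test compound wells and 100% = 1 µM Z-Phe-Ala-diazomethylketone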
PP1 counter: counter-screen for PP5 inhibitors: inhibitors of human PP1-alpha | P62136 | hit rate 0.9% among 320,000 | AID 2235 | purified PP1alpha, OMFP fluorescence | inhibition, % at 6.7 µM;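 active = inhibition above the mean inhibition of all tested compounds plus 3 SD, computed separately for each screening campaign, cut at about 15% in these data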
Target sequence (P62136 whole entry, looked up): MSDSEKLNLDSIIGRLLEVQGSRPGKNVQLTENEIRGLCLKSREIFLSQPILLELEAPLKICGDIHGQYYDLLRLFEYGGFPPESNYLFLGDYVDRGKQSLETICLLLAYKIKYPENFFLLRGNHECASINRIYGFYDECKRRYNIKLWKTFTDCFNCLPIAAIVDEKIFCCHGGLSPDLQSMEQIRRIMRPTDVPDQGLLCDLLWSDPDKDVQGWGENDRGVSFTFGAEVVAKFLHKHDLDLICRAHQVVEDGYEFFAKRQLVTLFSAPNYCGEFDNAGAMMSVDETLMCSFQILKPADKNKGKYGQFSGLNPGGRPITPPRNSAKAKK
Myeloid diff: myeloid differentiation induction; ER-HoxA9 myeloid progenitors, GFP/Mac1 double-positive flow; shares compounds with Myeloid diff 2; hit rate 2% among 2,300; calls only;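 active = share of green or green-and-red cells above 9 and 9% in run 1 or 4 and 3% in run 2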
GFP autofluor: flagged as fluorescent in myeloid differentiation counter-screen; shares compounds with Myeloid diff 2; ER-HoxA9 myeloid progenitors, no estrogen, GFP autofluorescence flow cytometry; vehicle wells 0%, positive control 100%; fluorescence response, % (test concentration not listed); hit rate 7.4% among 2,300; AID 651707;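 active = over 5% cells positive for green fluorescent reporter, or over 2% positive for both it and APC stain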;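 note: range taken on the double positive population between DMSO and positive control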
* = called active by the depositor. Only some compounds are listed: those with a hit (about 3.1% of all), similar ones and a draw of the others.

Results for COc1ccc(-c2nn(-c3ccccc3)cc2/C=N/Nc2ccc(S(N)(=O)=O)cc2[N+](=O)[O-])cc1OC ?
NadD inh: 13; Myeloid diff 2: inactive; PP5 inh: 0; HCV core dimer: 33; CTSL1 counter: 10; PP1 counter: -1; Myeloid diff: inactive; GFP autofluor: 0

What do the screens show for `CCCCn1c(N)c(N(C)C(=O)c2cn(-c3ccccc3)nc2-c2ccccc2)c(=O)[nH]c1=O`?
NadD inh: -1; Myeloid diff 2: inactive; PP5 inh: 3; PP1 counter: -3

How did CN(CC(=O)Nc1ccc(F)c(F)c1F)C(=O)c1ccc(-n2cncn2)cc1 do in these assays?
NadD inh: -3; Myeloid diff 2: inactive; PP5 inh: 0; PP1 counter: 2

How did CCN(CC)C(=O)CSc1nnc(SC(C)C(=O)NC2CC2)s1 (stereo not drawn) do in these assays?
NadD inh: -4; Myeloid diff 2: inactive; Myeloid diff: inactive; GFP autofluor: 0

What do the screens show for `COC(=O)[C@@]12C[C@@H](CC(=O)NCc3cccs3)C(=O)N(Cc3cccc4ccccc34)C1=CCC(C)(C)C2`?
Myeloid diff 2: inactive

Results for O=C(O)CCCCCN1C(=O)/C(=C/c2ccncc2)SC1=S ?
NadD inh: 3; Myeloid diff 2: inactive; PP5 inh: 1; HCV core dimer: -10; CTSL1 counter: -3; PP1 counter: -7

Results for CC(NC(=O)COC(=O)C12CC3CC(CC(Br)(C3)C1)C2)c1ccccc1 (stereo not drawn) ?
NadD inh: -9; Myeloid diff 2: inactive

How did CCN1C(=O)C2(C(C#N)=C(N)Oc3n[nH]c(-c4ccc(Cl)cc4)c32)c2ccccc21 (stereo not drawn) do in these assays?
NadD inh: -5; Myeloid diff 2: inactive; PP5 inh: 3; HCV core dimer: 0; CTSL1 counter: 8; PP1 counter: 1

What do the screens show for `CC(C)CCNC(=O)C(Cc1ccccc1)NS(=O)(=O)c1ccc2c(c1)c(=O)n(C)c(=O)n2C` (stereo not drawn)?
NadD inh: 0; Myeloid diff 2: active; PP5 inh: 0; HCV core dimer: 2; CTSL1 counter: 0; PP1 counter: -4; Myeloid diff: inactive; GFP autofluor: 0

How did O=C(Nc1cccc(C(F)(F)F)c1)C1C2CC3OC(=O)C1C3C2 (stereo not drawn) do in these assays?
NadD inh: 3; Myeloid diff 2: active; PP5 inh: 1; HCV core dimer: -5; CTSL1 counter: -2; PP1 counter: -1; Myeloid diff: inactive; GFP autofluor: 0

What do the screens show for `CCOc1ccc(NS(=O)(=O)c2cccc(C(=O)NCC3(N(C)C)CCCCC3)c2)cc1`?
NadD inh: -5; Myeloid diff 2: inactive

Results for Cc1onc(-c2c(Cl)cccc2Cl)c1C(=O)NCc1ccc(S(N)(=O)=O)cc1 ?
NadD inh: 6; Myeloid diff 2: inactive; PP5 inh: 2; HCV core dimer: 10; CTSL1 counter: -1; PP1 counter: 3; Myeloid diff: inactive; GFP autofluor: 0

Results for CC1CCN(S(=O)(=O)c2ccc3c(c2)N(CC(=O)N(C)Cc2ccco2)C(=O)CO3)CC1 ?
NadD inh: 1; Myeloid diff 2: inconclusive; PP5 inh: 0; HCV core dimer: -12; CTSL1 counter: 2; PP1 counter: 1

How did CCCCN1C(=O)C(CC(=O)NCCc2ccccn2)CC(C(=O)N(C(C)C)C(C)C)=C1C (stereo not drawn) do in these assays?
NadD inh: 4; Myeloid diff 2: inactive

How did O=C(CCN1C(=O)c2ccccc2S1(=O)=O)Nc1ccccc1 do in these assays?
NadD inh: 0; Myeloid diff 2: inactive; PP5 inh: 2; HCV core dimer: -6; CTSL1 counter: -4; PP1 counter: -4
